From ChEMBL document CHEMBL4024771, “Optimization of Orally Bioavailable Enhancer of Zeste Homolog 2 (EZH2) Inhibitors Using Ligand and Property-Based Design Strategies: Identification of Development Candidate …” (J Med Chem, 2018)
pIC50, pKi: −log10 of the molar value. ≈ marks a conversion by molar mass, not a printed value.

How the values were obtained:
[1] = target: Histone-lysine N-methyltransferase EZH2 (Homo sapiens, UniProt Q15910); assay: Inhibition of EZH2 in human KARPAS422 cells assessed as reduction in H3K27me3 level after 72 hrs by ELISA
Histone-lysine N-methyltransferase EZH2 (Homo sapiens, UniProt Q15910), sequence (Q15910 whole entry): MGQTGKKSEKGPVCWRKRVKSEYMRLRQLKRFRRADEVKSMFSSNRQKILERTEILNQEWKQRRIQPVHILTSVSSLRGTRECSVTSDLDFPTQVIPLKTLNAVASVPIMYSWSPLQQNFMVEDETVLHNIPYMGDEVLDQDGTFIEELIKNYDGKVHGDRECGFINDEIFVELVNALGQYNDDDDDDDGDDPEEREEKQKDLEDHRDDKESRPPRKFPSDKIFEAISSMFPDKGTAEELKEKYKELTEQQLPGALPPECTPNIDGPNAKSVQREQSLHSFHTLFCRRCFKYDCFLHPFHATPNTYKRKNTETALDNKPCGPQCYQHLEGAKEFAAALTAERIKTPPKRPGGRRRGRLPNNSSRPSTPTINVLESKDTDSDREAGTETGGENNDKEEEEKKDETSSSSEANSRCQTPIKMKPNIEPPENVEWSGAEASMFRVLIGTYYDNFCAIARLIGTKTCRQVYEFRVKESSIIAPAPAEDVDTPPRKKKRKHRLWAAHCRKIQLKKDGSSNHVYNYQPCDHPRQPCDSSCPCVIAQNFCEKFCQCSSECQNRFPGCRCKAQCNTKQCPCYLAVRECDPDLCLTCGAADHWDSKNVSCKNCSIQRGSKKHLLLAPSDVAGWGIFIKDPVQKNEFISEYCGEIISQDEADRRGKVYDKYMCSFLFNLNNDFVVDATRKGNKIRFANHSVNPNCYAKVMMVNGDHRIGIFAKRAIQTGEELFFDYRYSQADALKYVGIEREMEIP

[2] = target: Histone-lysine N-methyltransferase EZH2 (Homo sapiens, UniProt Q15910, Y641N); assay: Inhibition of EZH2 Y641N mutant (unknown origin) using oligonucleosomes as substrate after 60 mins in presence of [3H]SAM by scintillation counting analysis
Histone-lysine N-methyltransferase EZH2 (Homo sapiens, UniProt Q15910, Y641N), sequence (Q15910 whole entry Y641N): as the sequence (Q15910 whole entry) above, with Y641N counted along it

KARPAS-422 = assay: Antiproliferative activity against human KARPAS422 cells after 72 hrs by resazurin assay; format: functional, cell-based
Liver = assay: (§1) Intrinsic clearance in human liver microsomes assessed per mg protein at 1 uM preincubated for 10 mins followed by NADPH addition measured after 45 mins by LC-MS/MS analysis; format: ADME, microsome; settings: microsomes, 0.75 h, 1 µM
Procedure, shortened: (§2)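 Test compound (1 μM) with pooled liver microsomes (0.8 mg/mL protein) in 100 mM potassium phosphate pH 7.4, 10 min preincubation, started with 2 mM NADPH, 45 min at 37 °C, in triplicate. Samples quenched with cold methanol containing buspirone internal standard, analysed by LC−MS/MS. CLint derived from t1/2 of parent loss (log-linear slope).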

[3] = Kinetic solubility of the compound; format: physicochemical; settings: for solubility kinetic: read-out: Kinetic_solubility
[4] = Passive permeability in MDCK cells at 2 uM after 90 mins by LC-MS/MS analysis; format: ADME, cell-based, Canis lupus familiaris; settings: dog; for permeability: mdck, 2 µM; for Papp at […], 2 µM: MDCK, read-out: permeability
Procedure, shortened: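 Low-efflux MDCK cells (MDCK-LE) on 96-well inserts, used on day 4. Monodirectional transport of 2 μM drug in transport buffer with 0.1% DMSO at 37 °C. Donor and receiver sampled at 0 and 90 min for LC−MS/MS. Donor pH 6.5 and 7.4, receiver pH 7.4.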

[5] = Lipophilicity, log D of the compound at pH 7.4; settings: buffer
[6] = as §1; format: ADME, microsome; settings: liver microsomes, read-out: CLH; procedure, shortened: as §2
[7] = Thermodynamic solubility in water at 25 degC using crystalline form; format: physicochemical; settings: read-out: Therm_solubility
[8] = Clearance in human hepatocytes assessed per million cells; format: ADME, cell-based, Hepatocyte; settings: read-out: CLH

SMILES	pIC50 [1]	pKi [2]	pIC50 (KARPAS-422; karpas-422)	microsomal CLint (Liver)	Kinetic_solubility [3]	permeability [4]	logD ([5]; pH 7.4)	pIC50 (KARPAS-422; Homo sapiens, KARPAS-422, 72 h)	microsomal CLint at 1 µM [6]	solubility kinetic [3]	solubility thermodynamic [7]	Papp at […], 2 µM [4]	logD ([5]; pH 7.4, logD)	hepatocyte CLint [8]
CCOC(c1cc(Cl)c2c(c1Cl)C(=O)N(Cc1c(C)cc(C)[nH]c1=O)CC2)C1CS(=O)(=O)C1 (single isomer, unassigned)	5.22	6.34	5.26	45.7 µL/min/mg	446 µM	7.7 ×10⁻⁶ cm/s	2.3	–	–	–	–	–	–	–
Cc1cc(C)c(CN2CCc3c(Cl)cc([C@H](C)CO)c(Cl)c3C2=O)c(=O)[nH]1	6.89	7.77	–	–	–	–	–	6.73	15.8 µL/min/mg	131 µM (≈ 53.6 µg/mL)	34 µg/mL (≈ 83.1 µM)	12.4 ×10⁻⁶ cm/s	2.6	–
COC(c1cc(Cl)c2c(c1Cl)C(=O)N(Cc1c(C)cc(C)[nH]c1=O)CC2)C1CCOCC1 (single isomer, unassigned; (+))	8.05	10.00	7.72	129 µL/min/mg	–	–	–	–	–	57.5 µM (≈ 27.6 µg/mL)	–	13.3 ×10⁻⁶ cm/s	3.4	–
COC(c1cc(Cl)c2c(c1Cl)C(=O)N(Cc1c(C)cc(C)[nH]c1=O)CC2)C1CCN(C)CC1 (single isomer, unassigned; (+))	8.05	> 10.00	7.96	< 10.2 µL/min/mg	–	–	–	–	–	639 µM (≈ 315 µg/mL)	–	2.7 ×10⁻⁶ cm/s	1.4	–
COc1cc(C)[nH]c(=O)c1CN1CCc2c(Cl)cc(C(OC)C3(C)COC3)c(Cl)c2C1=O (single isomer, unassigned; (+))	8.10	9.15	8.05	207 µL/min/mg	–	–	–	–	–	486 µM (≈ 234 µg/mL)	–	5.7 ×10⁻⁶ cm/s	2.3	–
COC(c1cc(Cl)c2c(c1Cl)C(=O)N(Cc1c(C)cc(C)[nH]c1=O)CC2)C1CCOC1 (single isomer, unassigned; (-)10c)	6.31	7.52	6.39	93.3 µL/min/mg	457 µM	15.4 ×10⁻⁶ cm/s	–	–	–	–	–	–	–	–
COc1cc(C)[nH]c(=O)c1CN1CCc2c(Cl)cc(C(OC)C3CCN(C(=O)CO)CC3)c(Cl)c2C1=O (single isomer, unassigned; (+))	–	–	8.00	25.6 µL/min/mg	–	–	–	–	–	480 µM (≈ 265 µg/mL)	–	1.5 ×10⁻⁶ cm/s	1.7	–
CCC(O)c1cc(Cl)c2c(c1Cl)C(=O)N(Cc1c(C)cc(C)[nH]c1=O)CC2 (single isomer, unassigned; (+))	5.98	6.89	6.15	18 µL/min/mg	59 µM	–	–	–	–	–	–	15 ×10⁻⁶ cm/s	3.1	–
COC(c1cc(Cl)c2c(c1Cl)C(=O)N(Cc1c(C)cc(C)[nH]c1=O)CC2)C1CCS(=O)(=O)CC1 (stereo in doubt; (+)-18a)	–	–	7.62	40 µL/min/mg	–	–	–	–	–	373 µM (≈ 197 µg/mL)	–	6.3 ×10⁻⁶ cm/s	2.2	–
CCC(O)c1cc(Cl)c2c(c1Cl)C(=O)N(Cc1c(C)cc(C)[nH]c1=O)CC2 (stereo in doubt; (-)-3b)	5.27	6.38	5.45	8 µL/min/mg	–	15.7 ×10⁻⁶ cm/s	–	–	–	56 µM (≈ 22.9 µg/mL)	–	–	–	–
Cc1cc(C)c(CN2CCc3c(Cl)cc(-c4c(C)noc4C)c(Cl)c3C2=O)c(=O)[nH]1	7.77	8.94	–	–	–	–	–	7.64	107 to 169 µL/min/mg	93 to 95 µM (≈ 41.5 to 42.4 µg/mL)	2 µg/mL (≈ 4.48 µM)	15.7 ×10⁻⁶ cm/s	–	75 µL/min/1e6 cells
COc1cc(C)[nH]c(=O)c1CN1CCc2c(Cl)cc(C(OC)C3CCOC3)c(Cl)c2C1=O (single isomer, unassigned; (+))	8.40	> 10.00	8.05	60 µL/min/mg	–	–	–	–	–	433 µM (≈ 208 µg/mL)	–	7.2 ×10⁻⁶ cm/s	2.5	–
COc1cc(C)[nH]c(=O)c1CN1CCc2c(Cl)cc(C(OC)C3CCOC3)c(Cl)c2C1=O (single isomer, unassigned; form 1)	6.96	7.38	6.95	97.2 µL/min/mg	521 µM	8.4 ×10⁻⁶ cm/s	–	–	–	–	–	–	–	–
